{"data": "Published values collected from several papers", "target": "Cannabinoid receptor 2 (CNR2, Homo sapiens, UniProt P34972)", "note": "Lines come from different studies, so protocols differ."}
{"SMILES": "C[C@H]1CC[C@H]2[C@H](C1)c1c(O)cc(-c3csc4ccccc34)cc1OC2(C)C", "effect on": "GTPγS binding", "action": "agonist", "method": "radiometric", "notes": "cell membranes", "measurement": "EC50", "result": "16000 nM"}
{"SMILES": "NC(=O)[C@@H]1CC(F)(F)CN1C(=O)c1ccc(N2CC(F)(F)C2)c(OCC2CC2)n1", "effect on": "cAMP", "action": "agonist", "measurement": "EC50", "result": "3 nM"}
{"SMILES": "CC1CCC(NC(=O)c2cc3cc(Br)cnc3n(CCN3CCOCC3)c2=O)CC1 (stereo not drawn)", "effect on": "ligand displacement", "method": "radioligand", "measurement": "IC50", "result": "4.95 nM"}
{"SMILES": "CCOC(=O)C(CC)(CCCSCCOCCOCCOCCNC(=O)OC(C)(C)C)NC(=O)c1ccc(C2CC2)c(Cc2ccc(F)cc2)n1 (stereo not drawn)", "effect on": "cAMP", "action": "agonist", "measurement": "EC50", "result": "10 nM"}
{"SMILES": "COc1ccc(-c2cnc3c(c2)cc(C(=O)NC2CCC(C)CC2)c(=O)n3CCN2CCOCC2)cc1 (stereo not drawn)", "effect on": "ligand displacement", "method": "radioligand", "measurement": "IC50", "result": "5.56 nM"}
{"SMILES": "CCCCCn1cc(C(=O)C2C(C)(C)C2(C)C)c2ccccc21", "effect on": "GTPγS binding", "action": "agonist", "method": "radiometric", "notes": "cell membranes", "measurement": "EC50", "result": "334 nM"}
{"SMILES": "CCOC(=O)[C@](CC)(CCC[S+]([O-])CCOCCOCCNC(=O)OC(C)(C)C)NC(=O)c1ccc(C2CC2)c(Cc2ccc(F)cc2)n1 (stereo partly drawn)", "effect on": "cAMP", "action": "agonist", "measurement": "EC50", "result": "7.9 nM"}
{"SMILES": "CC1(C)C(C(=O)c2cn(CCCCCF)c3ccccc23)C1(C)C", "effect on": "GTPγS binding", "action": "agonist", "method": "radiometric", "notes": "cell membranes", "measurement": "EC50", "result": "145 nM"}
{"SMILES": "Cc1nc([C@@](C)(CC2CC2)NC(=O)c2cc(OCC(F)(F)F)c(C3CC3)cn2)no1", "effect on": "cAMP", "action": "agonist", "measurement": "EC50", "result": "8 nM"}
